The source made the active and inactive calls. No cut-off for these calls is given here.
Assays:
[1] = (§1) Acute toxicity in po dosed albino CFW mouse assessed as mortality measured over 48 hrs; assay type: organism-based; settings: albino CFW, in vivo
[2] = (§2) Acute toxicity in ip dosed albino CFW mouse assessed as mortality measured over 48 hrs; assay type: organism-based; settings: albino CFW, in vivo
Mus musculus [3] = test: Antidepressant activity in CFW mouse assessed as reversal of reserpine-induced hypothermia by measuring temperature index at 0.09 mmol/kg, sc measured every 30 mins up to 1.5 hrs; assay type: functional
Procedure, shortened: (§3)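 Groups of five CFW mice received reserpine 4 mg/kg sc. After 2.5 h, rectal temperature was taken. The temperature index (TI) is the sum of the group's mean changes from its mean initial temperature at 30, 60 and 90 min. Scoring: 0 = no effect, 1 = TI 5–10, 2 = TI >10. A run was repeated if the reserpine control TI fell outside −5 to −15.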

Mus musculus [4] = test: Antiparkinsonian activity in CFW mouse assessed as reversal of reserpine-induced catalepsy at 0.09 mmol/kg, sc measured every 30 mins up to 1.5 hrs; assay type: functional, organism-based
Procedure, shortened: (§4)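 Groups of five CFW mice were given reserpine 4 mg/kg sc, and catalepsy was assessed 2.5 h later. Reversal was scored 0–5: 0 no effect, 1 marginal, 2 significant, 3 marked, 4 approaching complete, 5 complete reversal.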

Rattus norvegicus [5] = test: Antiparkinsonian activity in Wistar rat assessed as reversal of reserpine-induced catalepsy at 0.14 mmol/kg, po measured every 30 mins up to 1.5 hrs; assay type: functional, organism-based
Mus musculus [6] = test: Antidepressant activity in CFW mouse assessed as reversal of reserpine-induced hypothermia by measuring temperature index at 0.16 mmol/kg, sc measured every 30 mins up to 1.5 hrs; assay type: functional
Mus musculus [7] = test: Antiparkinsonian activity in CFW mouse assessed as reversal of reserpine-induced catalepsy at 0.16 mmol/kg, sc measured every 30 mins up to 1.5 hrs; assay type: functional, organism-based
Mus musculus [8] = test: Antidepressant activity in CFW mouse assessed as reversal of reserpine-induced hypothermia by measuring temperature index at 0.14 mmol/kg, sc measured every 30 mins up to 1.5 hrs; assay type: functional
Mus musculus [9] = test: Antiparkinsonian activity in CFW mouse assessed as reversal of reserpine-induced catalepsy at 0.14 mmol/kg, sc measured every 30 mins up to 1.5 hrs; assay type: functional, organism-based
Mus musculus [10] = test: Antiparkinsonian activity in CFW mouse assessed as reversal of reserpine-induced catalepsy at 0.07 mmol/kg, sc measured every 30 mins up to 1.5 hrs; assay type: functional, organism-based; procedure, shortened: as §4
Rattus norvegicus [11] = test: Antiparkinsonian activity in Wistar rat assessed as reversal of reserpine-induced catalepsy at 0.07 mmol/kg, po measured every 30 mins up to 1.5 hrs; assay type: functional, organism-based
Mus musculus [12] = test: as §1; assay type: organism-based; settings: in vivo, 48 h
Mus musculus [13] = test: as §2; assay type: organism-based; settings: in vivo, 48 h
Mus musculus [14] = test: Antidepressant activity in CFW mouse assessed as reversal of reserpine-induced hypothermia by measuring temperature index at 0.03 mmol/kg, sc measured every 30 mins up to 1.5 hrs; assay type: functional; procedure, shortened: as §3
Mus musculus [15] = test: Antidepressant activity in CFW mouse assessed as reversal of reserpine-induced hypothermia by measuring temperature index at 0.20 mmol/kg, sc measured every 30 mins up to 1.5 hrs; assay type: functional, organism-based
Mus musculus [16] = test: Antiparkinsonian activity in CFW mouse assessed as reversal of reserpine-induced catalepsy at 0.20 mmol/kg, sc measured every 30 mins up to 1.5 hrs; assay type: functional, organism-based
Mus musculus [17] = test: Antidepressant activity in CFW mouse assessed as reversal of reserpine-induced hypothermia by measuring temperature index at 0.13 mmol/kg, sc measured every 30 mins up to 1.5 hrs; assay type: functional, organism-based
Mus musculus [18] = test: Antiparkinsonian activity in CFW mouse assessed as reversal of reserpine-induced catalepsy at 0.13 mmol/kg, sc measured every 30 mins up to 1.5 hrs; assay type: functional, organism-based
Rattus norvegicus [19] = test: Antiparkinsonian activity in Wistar rat assessed as reversal of reserpine-induced catalepsy at 0.13 mmol/kg, po measured every 30 mins up to 1.5 hrs; assay type: functional, organism-based
Mus musculus [20] = test: Antidepressant activity in CFW mouse assessed as reversal of reserpine-induced hypothermia by measuring temperature index at 0.32 mmol/kg, sc measured every 30 mins up to 1.5 hrs; assay type: functional, organism-based
Mus musculus [21] = test: Antiparkinsonian activity in CFW mouse assessed as reversal of reserpine-induced catalepsy at 0.32 mmol/kg, sc measured every 30 mins up to 1.5 hrs; assay type: functional, organism-based
Rattus norvegicus [22] = test: Antiparkinsonian activity in Wistar rat assessed as reversal of reserpine-induced catalepsy at 0.08 mmol/kg, po measured every 30 mins up to 1.5 hrs; assay type: functional, organism-based
Mus musculus [23] = test: Antidepressant activity in CFW mouse assessed as reversal of reserpine-induced hypothermia by measuring temperature index at 0.11 mmol/kg, sc measured every 30 mins up to 1.5 hrs; assay type: functional, organism-based
Mus musculus [24] = test: Antiparkinsonian activity in CFW mouse assessed as reversal of reserpine-induced catalepsy at 0.11 mmol/kg, sc measured every 30 mins up to 1.5 hrs; assay type: functional, organism-based

Compound: Cl.c1ccc(CCNC2CC3CC4CC(C3)C2C4)cc1 (stereo in doubt; 12)
- LD50 at 48 h [1]: 1000 µmol/kg
- LD50 at 48 h [2]: 300 µmol/kg
- Activity (Mus musculus [3]): 5

Compound: c1ccc(CCNC2CC3CC4CC(C3)C2C4)cc1 (stereo in doubt; 12)
- Activity (Mus musculus [4]): Active
- Activity (Rattus norvegicus [5]): inactive

Compound: Cl.Clc1ccc(CNC2CC3CC4CC(C3)C2C4)cc1 (stereo not given)
- LD50 at 48 h [1]: 1900 µmol/kg
- LD50 at 48 h [2]: 600 µmol/kg
- Activity (Mus musculus [6]): 5
- Activity (Mus musculus [7]): inactive

Compound: CNCC1CC2CC3CC(C2)C1C3.O=C(O)/C=C\C(=O)O (stereo not given)
- LD50 at 48 h [1]: 1000 µmol/kg
- LD50 at 48 h [2]: 500 µmol/kg
- Activity (Mus musculus [8]): 5
- Activity (Mus musculus [9]): inactive

Compound: c1ccc(CCNC2CC3CC4CC(C3)C2C4)cc1 (stereo in doubt; 13)
- Activity (Mus musculus [10]): inactive
- Activity (Rattus norvegicus [5]): Active

Compound: Cl.c1ccc(CNC2CC3CC4CC(C3)C2C4)cc1 (stereo not given)
- LD50 at 48 h [1]: 700 µmol/kg
- LD50 at 48 h [2]: 500 µmol/kg
- Activity (Mus musculus [3]): >10
- Activity (Mus musculus [4]): Active
- Activity (Rattus norvegicus [11]): Active

Compound: Cl.c1ccc(CCNC2CC3CC4CC(C3)C2C4)cc1 (stereo in doubt; 13)
- LD50 (Mus musculus [12]): 0.5 mmol/kg
- LD50 (Mus musculus [13]): 0.2 mmol/kg
- Activity (Mus musculus [14]): 5

Compound: CN(C)CC1(O)CC2CC3CC(C2)C1C3.Cl (stereo not given)
- LD50 at 48 h [1]: 1600 µmol/kg
- LD50 at 48 h [2]: 1200 µmol/kg
- Activity (Mus musculus [15]): inactive
- Activity (Mus musculus [16]): inactive

Compound: CN(C)CC12CC3CC(CC(C3)C1Br)C2.Cl (stereo not given)
- LD50 at 48 h [1]: 1300 µmol/kg
- LD50 at 48 h [2]: 500 µmol/kg
- Activity (Mus musculus [17]): inactive
- Activity (Mus musculus [18]): inactive
- Activity (Rattus norvegicus [19]): Active

Compound: CNCC1(O)CC2CC3CC(C2)C1C3.O=C(O)/C=C\C(=O)O (stereo not given)
- LD50 at 48 h [1]: 3900 µmol/kg
- LD50 at 48 h [2]: 1900 µmol/kg
- Activity (Mus musculus [20]): inactive
- Activity (Mus musculus [21]): inactive

Compound: Br.CN1CCN(CC23CC4CC(CC(C4)C2Br)C3)CC1 (stereo not given)
- LD50 at 48 h [1]: 1200 µmol/kg
- LD50 at 48 h [2]: 600 µmol/kg
- Activity (Mus musculus [17]): inactive
- Activity (Mus musculus [18]): inactive
- Activity (Rattus norvegicus [22]): inactive

Compound: Cl.OCCNC1CC2CC3CC(C2)C1C3 (stereo not given)
- LD50 at 48 h [1]: 2600 µmol/kg
- LD50 at 48 h [2]: 600 µmol/kg
- Activity (Mus musculus [23]): inactive
- Activity (Mus musculus [24]): inactive

Reference: ChEMBL document CHEMBL3272084, “Adamantane and protoadamantanealkanamines as potential anti-Parkinson agents” (J Med Chem, 1976)
